Screening data: PubChem, Broad Institute
In the library only some 2.4% were active in any assay of this set; here they are far more common.
dFosB activator: mouse delta FosB homodimer activation | P13346 | purified delta FosB, TAMRA-CDK5 oligo fluorescence polarization; percent of positive-control signal above neutral wells | activation, % at 25 µM | hit rate 0.99% among 340,000 | AID 493131;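 active means mean activation above about 17%, with every replicate also reaching it, limit read from the data, passing the limit was not always enough; inconclusive means only one of the two conditions met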
Target sequence (P13346 whole entry, looked up): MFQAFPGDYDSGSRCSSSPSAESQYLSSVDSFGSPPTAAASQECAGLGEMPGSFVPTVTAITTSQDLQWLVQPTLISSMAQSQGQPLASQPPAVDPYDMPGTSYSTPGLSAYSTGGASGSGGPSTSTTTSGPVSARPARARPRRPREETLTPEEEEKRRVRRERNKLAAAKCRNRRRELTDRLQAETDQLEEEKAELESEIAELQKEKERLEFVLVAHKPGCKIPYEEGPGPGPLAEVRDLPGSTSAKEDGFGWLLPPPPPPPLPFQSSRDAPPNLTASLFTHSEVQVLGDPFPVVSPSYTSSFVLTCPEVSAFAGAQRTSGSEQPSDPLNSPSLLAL
Env fusion inh: blocks HIV Env-driven cell-cell fusion; HeLa-JRFL Env/CEM21 cell fusion, luciferase; inhibition, % at 12.3 µM; hit rate 1.1% among 360,000;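 active means mean replicate inhibition score of at least 50 and every replicate individually at or above 50; inconclusive means only one of the two criteria met; inactive means mean below 50 and not all replicates reaching 50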;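 further: 0% = plate neutral controls and 100% = maraviroc near 300 nM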
miR-122 sensor: inhibitors of miR-122 in Huh7 cells. Huh7 miR-122 Renilla luciferase sensor, 48 h; neutral wells = 0, positive control = 100. activation (reporter increase), % at 12.5 µM. hit rate 0.3% among 340,000;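 active means mean replicate activation score at least 90 and every replicate individually at or above 90; inconclusive means only one of the two criteria met; inactive means neither criterion met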;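 further: higher luciferase means less miR-122 activity so hits act as miR-122 inhibitors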
Rtt109 HAT inh: C. albicans Rtt109 histone acetyltransferase inhibition; Q5AAJ8; purified Rtt109/Vps75, ThioGlo CoA-SH fluorescence, 4 h; inhibition, % at 34.9 µM; hit rate 0.16% among 330,000;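 active means inhibition of at least 50% in every replicate; inconclusive means best replicate reaches 50% inhibition but some replicates fall short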
GSIS activator: GLuc luminescence reporter in INS-1E cells, primary screen for activators of glucose-dependent secretion of insulin; INS-1E GLuc reporter insulin secretion, 2-3 h; activation, % at 16.6 µM; hit rate 0.61% among 370,000;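 active means lowest replicate activation of at least 40%, so every replicate reaches that level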;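 further: 0% = median of neutral control wells and 100% = median of IBMX positive control wells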
Cneo AK release: Cryptococcus neoformans lysis via adenylate kinase release | lysis activity, % at 15 µM | hit rate 0.2% among 360,000 | C. neoformans lysis, adenylate kinase release luminescence, 4 h; normalised: neutral wells 0, clomiphene wells 100;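 active means mean lysis activity across replicates of at least 80%, whatever share of replicates individually reach that level; inactive means mean lysis activity below 80%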
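Assay system: Cryptococcus neoformans yeast cells / Dosing: single-point compound dose / Timing: 4 h at 37 °C static, read 1 h later / Measured by: luminescence of released adenylate kinase using an AK detection reagent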
* hit, by the source's call; ? = inconclusive; · = not tested or not shown; ! = not active in a repeat; [ ] = another dose, or the depositor's remark.

SMILES	dFosB activator	Env fusion inh	miR-122 sensor	Rtt109 HAT inh	GSIS activator	Cneo AK release
COCCN(C(=O)COC(=O)CCc1ccccc1OC)c1c(N)n(Cc2ccccc2)c(=O)[nH]c1=O	-8	·	0	-3	5	1
COc1nc(-c2ccccc2)ccc1-c1noc(-c2cccnc2)n1	-11	-29	-7	10	71*	2
OC(CNCCc1ccc(C(F)(F)F)cc1)COc1ccc2ccccc2c1 (stereo not given)	-48	27	-12	8	64	·
CCn1c(SCC(=O)Nc2ccc3c(c2)c2ccccc2n3CC)nnc1-c1ccco1	-7	16	5	66*	·	-1
CC(C)C[C@H]1CNC(=S)N1CC1CCCN1C[C@H](Cc1ccc(O)cc1)N1C[C@H](Cc2ccccc2)N(CC2CCCCCC2)C1=S (stereo not given in full)	?	58*	-3	0	9	0
CCn1cc(C(=O)NC2CCCc3c2cnn3-c2cccc(C)c2C)cn1 (stereo not given)	-8	57*	3	0	-23	-6
c1ccc2c(c1)OCC(CNc1ncnc3sccc13)O2 (stereo not given)	-4	57*	·	-4	-39	-5
COc1cc(/C=N/Nc2nnc3c(n2)[nH]c2ccccc23)ccc1O	-10	·	3	1	·	6
O=C(NC(=O)c1ccccc1)Nc1ccccn1	-6	68*	4	9	10	-16
O=C(C1CC1)N1C[C@H]2[C@@H](c3ccccc31)[C@H](CO)N2Cc1ccccc1Cl	·	·	19[16.7 µM]	·	-5	-4
CCCNC(=O)N(C)C[C@H]1Oc2cc(-c3cncnc3)ccc2S(=O)(=O)N([C@@H](C)CO)C[C@@H]1C	·	·	14[16.7 µM]	·	13	-7
COC(=O)c1[nH]nc2c1C(=O)N(Cc1ccccc1)C2=O	-2	·	-2	0	-39	0
Cn1cnc(S(=O)(=O)N2C[C@H](O)COC[C@H]3O[C@@H](CC(=O)NC4CCCC4)CC[C@@H]32)c1	·	·	87[16.7 µM]	·	5	-3
NS(=O)(=O)c1ccc(N=Nc2ccc(O)c3ncccc23)cc1	-9	61*	·	16	0	·
N#Cc1c(NC(=O)CSc2ncc(-c3ccccc3)n2CC2CCCO2)sc2c1CCCC2 (stereo not given)	-12	68*	1	2	·	1
COc1ccc(CN(C)C[C@@H]2Oc3ccc(NC(=O)Nc4ccc(F)cc4)cc3CC(=O)N([C@H](C)CO)C[C@H]2C)cc1	·	·	3[16.7 µM]	·	-21	115*
Cc1ccccc1S(=O)(=O)N1[C@H](C#N)[C@H](c2ccc(C#CC3CCCC3)cc2)[C@H]1CO	·	·	·	·	-20	·
CC(C)NC(=O)Nc1ccc2c(c1)C(=O)N([C@@H](C)CO)C[C@H](C)[C@@H](CN(C)S(=O)(=O)c1cn(C)cn1)OCCCC[C@@H](C)O2	·	26[16.7 µM]	3[16.7 µM]	·	30	0
CCOC(=O)[C@@H]1[C@H]2COc3ccccc3[C@@H]2N2C(=O)N(c3cccc(Cl)c3)C(=O)[C@@]12C	0	55*	3	19	-16	-3
CCSc1ncnc2sc3c(c12)CCC3	-14	-78	-2	1	43*	0
C[C@H](CO)N1C[C@H](C)[C@H](CN(C)Cc2ccc(C(=O)Nc3ccccc3N)cc2)Oc2ccc(NC(=O)C3CC3)cc2CC1=O	·	-218[16.7 µM]	165*[16.7 µM]	·	4	-5
COc1ccccc1NC(=O)N1CCN(c2cccc(C(F)(F)F)c2)CC1	0	4	-6	8	-38	1
Cc1ccc(S(=O)(=O)Nc2ccc3c(c2)CC(=O)N([C@H](C)CO)C[C@H](C)[C@H](CN(C)Cc2ccc(C(=O)Nc4ccccc4N)cc2)O3)cc1	·	-38[16.7 µM]	229*[16.7 µM]	·	12	10
Cc1ccc(NS(=O)(=O)c2cc(C(=O)N(C)C3CCN(C)CC3)ccc2Cl)cc1Cl	4	75*	35	-17	14	-2
Cc1ccccc1S(=O)(=O)N[C@@H]1CC[C@H](CCNS(=O)(=O)c2cccc(F)c2)O[C@H]1CO	·	-2[16.7 µM]	·	·	-2	90*
SMILES	dFosB activator	Env fusion inh	miR-122 sensor	Rtt109 HAT inh	GSIS activator	Cneo AK release
COc1ccc2c3c([nH]c2c1)[C@H](CO)N(C(=O)Nc1ccccc1F)CC31CN(C(C)=O)C1	·	·	·	·	3	·
C[C@@H]1CN([C@H](C)CO)S(=O)(=O)c2ccc(-c3ccc(C(=O)N(C)C)cc3)cc2O[C@H]1CN(C)C(=O)C1CC1	·	-7[16.7 µM]	3[16.7 µM]	·	3	·
O=C(c1cccnc1)N1CC2(C1)[C@H](c1ccccc1)[C@@H](CO)N2C(=O)c1cccnc1	·	·	·	·	4	·
CC(=O)N1CCc2cc(S(=O)(=O)Nc3cccc(C(F)(F)F)c3)ccc21	-6	?	100*	-2	·	3
Cc1noc(C)c1S(=O)(=O)N(C)C[C@H]1OCCCC[C@H](C)Oc2ccc(NC(=O)Nc3ccc(C(F)(F)F)cc3)cc2C(=O)N([C@H](C)CO)C[C@@H]1C	·	47[16.7 µM]	-7[16.7 µM]	·	2	-2
Cc1cccc(N2C(S)=C(C#N)C(=O)NC2c2ccco2)c1 (stereo not given)	-7	-12	0	8	-16	2
Nc1nc(CSC(=S)N2CCOCC2)nc(Nc2ccccc2)n1	-12	-14	·	-29	24	-2
COc1ccccc1NS(=O)(=O)c1ccc(-c2cnc(C3CC3)o2)cc1	-17	-12	31	8	11	2
CCOc1ccc(CCn2c(-c3ccco3)nc3ccccc3c2=O)cc1OCC	-6	62*	-12	4	·	-1
CCOc1ccc(CN(C)C(=O)CCc2ccc(S(=O)(=O)N3CCCCCC3)cc2)cc1	-9	65*	-10	·	-46	0
CCC(=O)Nc1ccc(C(=O)N/N=C/c2cccnc2)cc1	-5	-78	·	-2	44*	1
CCN1CCN(Cc2ccc(NC(=O)c3cc(NC(=O)N4CCNC4=O)cc(OC)c3)cc2C(F)(F)F)CC1	-28	-27	-15	2	-3	0
COc1ccc(S(=O)(=O)N(C)C[C@@H]2Oc3ccc(NC(=O)CCCN(C)C)cc3C(=O)N([C@@H](C)CO)C[C@H]2C)cc1	·	·	-4[16.7 µM]	·	4	5
CCn1cc(S(=O)(=O)CC(=O)Nc2cccc(C)c2)c2ccccc21	-10	1	26	0	·	4
NC(=O)c1c(NC(=O)C(=O)N2CCOCC2)sc2c1CCCC2	-5	-5	-5	-26	1	0
COc1cccc(-c2ccc3c(c2)N(Cc2cccc(F)c2)C(=O)C(C)S3)c1 (stereo not given)	·	?	8	·	42*	2
CO[C@H]1CN(C)C(=O)c2ccc(NC(=O)NC(C)C)cc2OC[C@@H](C)N(Cc2cncnc2)C[C@H]1C	·	·	3[16.7 µM]	·	-11	·
CCCCOCCCNC(=S)Nc1ccc(S(=O)(=O)N2CCOCC2)cc1	-6	-14	176*	2	-35	-1
